{
  "source": "ChEMBL document CHEMBL1255502",
  "about": "“A nonazole CYP51 inhibitor cures Chagas' disease in a mouse model of acute infection” (Antimicrob Agents Chemother, 2010)",
  "key": {"Trypanosoma cruzi [1]": {"system": "Trypanosoma cruzi", "assay": "Antimicrobial activity against Trypanosoma cruzi infected in C3H mouse at 50 mg/kg, ip BID administered 24 hrs post infection measured after 12 days", "format": "functional, organism-based", "design": "dose 50 mg/kg", "outline": "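Female C3H mice (7–8 weeks, 17.5–18.0 g, five per group) infected i.p. with 10⁶ tissue-culture trypomastigotes of T. cruzi CA-I/72. The cruzain cysteine-protease inhibitor was given from 24 h postinfection: i.p. in 100 μl of 30% DMSO–70% ddH₂O, twice daily for 30 days. An untreated infected group served as control. Clinical signs (ascites, hind-leg weakness) were assessed at day 12 postinfection.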"}, "[2]": {"molecular_target": "Sterol 14-alpha demethylase (Trypanosoma cruzi (strain CL Brener)) (UniProt Q7Z1V1)", "sequence (Q7Z1V1 whole entry, looked up, the tested form may be a part)": "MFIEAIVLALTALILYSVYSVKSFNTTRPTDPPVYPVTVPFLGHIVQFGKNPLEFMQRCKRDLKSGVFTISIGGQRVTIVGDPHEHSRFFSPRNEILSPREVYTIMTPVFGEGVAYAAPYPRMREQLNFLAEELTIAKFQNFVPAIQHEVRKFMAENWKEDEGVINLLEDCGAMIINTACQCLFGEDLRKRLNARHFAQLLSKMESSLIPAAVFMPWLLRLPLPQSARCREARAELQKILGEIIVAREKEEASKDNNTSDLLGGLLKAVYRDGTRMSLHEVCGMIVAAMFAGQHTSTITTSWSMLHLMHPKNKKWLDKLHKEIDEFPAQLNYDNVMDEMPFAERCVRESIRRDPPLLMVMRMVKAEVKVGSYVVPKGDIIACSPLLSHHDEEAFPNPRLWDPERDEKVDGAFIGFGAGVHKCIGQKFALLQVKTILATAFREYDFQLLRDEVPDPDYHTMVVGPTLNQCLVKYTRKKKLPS", "conditions": "BESM, 10 uM"}, "[3]": {"molecular_target": "Sterol 14-alpha demethylase (Trypanosoma cruzi (strain CL Brener)) (UniProt Q7Z1V1)", "assay": "Inhibition of sterol 14-alpha-demethylase in Trypanosoma cruzi epimastigotes infected in BESM cells assessed as reduction in episterol content at 5 uM after 72 hrs", "format": "cell-based", "outline": "(§1)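 Log-phase epimastigotes were grown axenically in BHT medium (fetal bovine serum, brain heart infusion) and exposed to 5 μM compound for 72 h, with untreated parasites as the control. Pellets were washed in PBS, extracted in chloroform for 24 h at room temperature, BSTFA-derivatized, and sterols were analysed by GC-MS on a DB5-MS column (200→300°C at 15°C/min).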"}, "[4]": {"molecular_target": "Sterol 14-alpha demethylase (Trypanosoma cruzi (strain CL Brener)) (UniProt Q7Z1V1)", "conditions": "BESM, 10 uM", "remark": "listed apart in the source"}, "[5]": {"molecular_target": "Sterol 14-alpha demethylase (Trypanosoma cruzi (strain CL Brener)) (UniProt Q7Z1V1)", "conditions": "BESM, 10 uM", "remark": "listed apart in the source"}, "[6]": {"molecular_target": "Sterol 14-alpha demethylase (Trypanosoma cruzi (strain CL Brener)) (UniProt Q7Z1V1)", "conditions": "BESM, 10 uM", "remark": "listed apart in the source"}, "[7]": {"molecular_target": "Sterol 14-alpha demethylase (Trypanosoma cruzi (strain CL Brener)) (UniProt Q7Z1V1)", "assay": "Inhibition of sterol 14-alpha-demethylase in Trypanosoma cruzi amastigotes infected in BESM cells assessed as accumulation of lanosterol and eburicol precursors at 5 uM after 72 hrs", "format": "cell-based", "outline": "(§2)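 T. cruzi CA-I/72 amastigotes were grown in BESM cells in RPMI 1640 with 5% heat-inactivated FCS at 37°C under 5% CO2. Monolayers were infected for 24 h, then the medium was replaced with 5 μM compound or DMSO; noninfected BESM cells served as a control. Lipids were extracted with chloroform, TMS-derivatized with BSTFA for 2 h, and sterols identified by GC-MS from [M−90]+ and [M+73]+ ions.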"}, "[8]": {"molecular_target": "Sterol 14-alpha demethylase (Trypanosoma cruzi (strain CL Brener)) (UniProt Q7Z1V1)", "conditions": "BESM, 10 uM", "remark": "listed apart in the source"}, "[9]": {"molecular_target": "Sterol 14-alpha demethylase (Trypanosoma cruzi (strain CL Brener)) (UniProt Q7Z1V1)", "assay": "Inhibition of sterol 14-alpha-demethylase in Trypanosoma cruzi amastigotes infected in BESM cells assessed as reduction in episterol content at 5 uM after 72 hrs", "format": "cell-based", "outline": "as §2"}, "[10]": {"molecular_target": "Sterol 14-alpha demethylase (Trypanosoma cruzi (strain CL Brener)) (UniProt Q7Z1V1)", "assay": "Inhibition of sterol 14-alpha-demethylase in Trypanosoma cruzi amastigotes infected in BESM cells assessed as reduction in fecosterol content at 5 uM after 72 hrs", "format": "cell-based", "outline": "as §2"}, "[11]": {"molecular_target": "Sterol 14-alpha demethylase (Trypanosoma cruzi (strain CL Brener)) (UniProt Q7Z1V1)", "conditions": "BESM, 10 uM", "remark": "listed apart in the source"}, "[12]": {"molecular_target": "Sterol 14-alpha demethylase (Trypanosoma cruzi (strain CL Brener)) (UniProt Q7Z1V1)", "assay": "Inhibition of sterol 14-alpha-demethylase in Trypanosoma cruzi epimastigotes infected in BESM cells assessed as reduction in fecosterol content at 5 uM after 72 hrs", "format": "cell-based", "outline": "as §1"}, "[13]": {"molecular_target": "Sterol 14-alpha demethylase (Trypanosoma cruzi (strain CL Brener)) (UniProt Q7Z1V1)", "conditions": "BESM, 10 uM", "remark": "listed apart in the source"}, "Trypanosoma cruzi [14]": {"system": "Trypanosoma cruzi", "assay": "Antimicrobial activity against Trypanosoma cruzi infected in C3H mouse at 40 mg/kg, ip BID administered 24 hrs post infection measured after 12 days", "format": "functional, organism-based", "design": "dose 40 mg/kg", "outline": "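Female C3H mice (7–8 weeks, 17.5–18.0 g, five per group) infected i.p. with 10⁶ tissue-culture trypomastigotes of T. cruzi CA-I/72. Dosing began 24 h postinfection: i.p. in 100 μl of 60% DMSO–40% ddH₂O, twice daily for 30 days. An untreated infected group served as control. Mice were scored for clinical signs (ascitic abdomen, hind-leg weakness) at day 12 postinfection.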"}, "[15]": {"molecular_target": "Sterol 14-alpha demethylase (Trypanosoma cruzi (strain CL Brener)) (UniProt Q7Z1V1)", "assay": "Inhibition of sterol 14-alpha-demethylase in Trypanosoma cruzi epimastigotes infected in BESM cells assessed as accumulation of lanosterol and eburicol precursors at 5 uM after 72 hrs", "format": "cell-based", "outline": "as §1"}, "[16]": {"molecular_target": "Sterol 14-alpha demethylase (Trypanosoma cruzi (strain CL Brener)) (UniProt Q7Z1V1)", "conditions": "BESM, 10 uM", "remark": "listed apart in the source"}, "[17]": {"molecular_target": "Sterol 14-alpha demethylase (Trypanosoma cruzi (strain CL Brener)) (UniProt Q7Z1V1)", "conditions": "BESM, 10 uM", "remark": "listed apart in the source"}, "[18]": {"molecular_target": "Sterol 14-alpha demethylase (Trypanosoma cruzi (strain CL Brener)) (UniProt Q7Z1V1)", "conditions": "BESM, 10 uM", "remark": "listed apart in the source"}, "[19]": {"molecular_target": "Sterol 14-alpha demethylase (Trypanosoma cruzi (strain CL Brener)) (UniProt Q7Z1V1)", "assay": "Inhibition of sterol 14-alpha-demethylase in Trypanosoma cruzi amastigotes infected in BESM cell assessed as appearance of large autophagic vesicles at 0.25 uM after 48 hrs by electron microscopy", "format": "cell-based"}, "[20]": {"molecular_target": "Sterol 14-alpha demethylase (Trypanosoma cruzi (strain CL Brener)) (UniProt Q7Z1V1)", "assay": "Inhibition of sterol 14-alpha-demethylase in Trypanosoma cruzi amastigotes infected in BESM cell assessed as abnormalities in nuclear membrane at 0.25 uM after 72 hrs by electron microscopy", "format": "cell-based"}, "[21]": {"molecular_target": "Sterol 14-alpha demethylase (Trypanosoma cruzi (strain CL Brener)) (UniProt Q7Z1V1)", "assay": "Inhibition of sterol 14-alpha-demethylase in Trypanosoma cruzi epimastigotes infected in BESM cell assessed as effect on cell division at 0.25 uM after 72 hrs by electron microscopy", "format": "cell-based"}, "[22]": {"molecular_target": "Sterol 14-alpha demethylase (Trypanosoma cruzi (strain CL Brener)) (UniProt Q7Z1V1)", "assay": "Inhibition of sterol 14-alpha-demethylase in Trypanosoma cruzi epimastigotes infected in BESM cell assessed as abnormalities in nuclear DNA at 0.25 uM after 72 hrs by electron microscopy", "format": "cell-based"}, "[23]": {"molecular_target": "Sterol 14-alpha demethylase (Trypanosoma cruzi (strain CL Brener)) (UniProt Q7Z1V1)", "assay": "Inhibition of sterol 14-alpha-demethylase in Trypanosoma cruzi amastigotes infected in BESM cell assessed as swelling of nuclear membrane at 0.25 uM after 48 hrs by electron microscopy", "format": "cell-based"}, "[24]": {"molecular_target": "Sterol 14-alpha demethylase (Trypanosoma cruzi (strain CL Brener)) (UniProt Q7Z1V1)", "assay": "Inhibition of sterol 14-alpha-demethylase in Trypanosoma cruzi amastigotes infected in BESM cell assessed as cell death at 0.25 uM after 72 hrs by electron microscopy"}, "[25]": {"molecular_target": "Sterol 14-alpha demethylase (Trypanosoma cruzi (strain CL Brener)) (UniProt Q7Z1V1)", "assay": "Inhibition of sterol 14-alpha-demethylase in Trypanosoma cruzi amastigotes infected in BESM cell assessed as blebbing of the cell membrane at 0.25 uM after 48 hrs by electron microscopy", "format": "cell-based"}, "[26]": {"molecular_target": "Sterol 14-alpha demethylase (Trypanosoma cruzi (strain CL Brener)) (UniProt Q7Z1V1)", "assay": "Inhibition of sterol 14-alpha-demethylase in Trypanosoma cruzi epimastigotes infected in BESM cell assessed as abnormalities in nuclear membrane at 0.25 uM after 72 hrs by electron microscopy", "format": "cell-based"}, "[27]": {"molecular_target": "Sterol 14-alpha demethylase (Trypanosoma cruzi (strain CL Brener)) (UniProt Q7Z1V1)", "assay": "Inhibition of sterol 14-alpha-demethylase in Trypanosoma cruzi epimastigotes infected in BESM cell assessed as cell death at 0.25 uM after 72 hrs by electron microscopy", "format": "cell-based"}, "[28]": {"molecular_target": "Sterol 14-alpha demethylase (Trypanosoma cruzi (strain CL Brener)) (UniProt Q7Z1V1)", "assay": "Inhibition of sterol 14-alpha-demethylase in Trypanosoma cruzi amastigotes infected in BESM cell assessed as abnormalities in nuclear DNA at 0.25 uM after 72 hrs by electron microscopy", "format": "cell-based"}},
  "note": "Activity calls are given as the source filed them. The rule behind the calls is not given here.",
  "data": [
    {"smiles": "CN1CCN(C(=O)N[C@@H](Cc2ccccc2)C(=O)N[C@H](/C=C/S(=O)(=O)c2ccccc2)CCc2ccccc2)CC1", "values": [
      {"measurement": "Activity", "setting": "Trypanosoma cruzi [1]", "value": "Active"}
    ]},
    {"smiles": "CC1CCC(C(=O)NC(Cc2c[nH]c3ccccc23)C(=O)Nc2ccncc2)CC1", "note": "(centres undefined)", "values": [
      {"measurement": "inhibition", "setting": "[2]", "value": "Active"},
      {"measurement": "inhibition", "setting": "[3]", "value": "Active"},
      {"measurement": "inhibition", "setting": "[4]", "value": "Active"},
      {"measurement": "inhibition", "setting": "[5]", "value": "Active"},
      {"measurement": "inhibition", "setting": "[6]", "value": "inactive"},
      {"measurement": "inhibition", "setting": "[7]", "value": "Active"},
      {"measurement": "inhibition", "setting": "[8]", "value": "Active"},
      {"measurement": "inhibition", "setting": "[9]", "value": "Active"},
      {"measurement": "inhibition", "setting": "[10]", "value": "Active"},
      {"measurement": "inhibition", "setting": "[11]", "value": "inactive"},
      {"measurement": "inhibition", "setting": "[12]", "value": "Active"},
      {"measurement": "inhibition", "setting": "[13]", "value": "inactive"},
      {"measurement": "Activity", "setting": "Trypanosoma cruzi [14]", "value": "Active"},
      {"measurement": "inhibition", "setting": "[15]", "value": "Active"},
      {"measurement": "inhibition", "setting": "[16]", "value": "inactive"},
      {"measurement": "inhibition", "setting": "[17]", "value": "Active"},
      {"measurement": "inhibition", "setting": "[18]", "value": "Active"}
    ]},
    {"smiles": "CC[C@@H]([C@H](C)O)n1ncn(-c2ccc(N3CCN(c4ccc(OC[C@@H]5CO[C@@](Cn6cncn6)(c6ccc(F)cc6F)C5)cc4)CC3)cc2)c1=O", "values": [
      {"measurement": "inhibition", "setting": "[19]", "value": "Active"},
      {"measurement": "inhibition", "setting": "[20]", "value": "Active"},
      {"measurement": "inhibition", "setting": "[21]", "value": "inactive"},
      {"measurement": "inhibition", "setting": "[22]", "value": "inactive"},
      {"measurement": "inhibition", "setting": "[3]", "value": "Active"},
      {"measurement": "inhibition", "setting": "[23]", "value": "Active"},
      {"measurement": "inhibition", "setting": "[7]", "value": "Active"},
      {"measurement": "inhibition", "setting": "[9]", "value": "Active"},
      {"measurement": "inhibition", "setting": "[24]", "value": "Active"},
      {"measurement": "inhibition", "setting": "[25]", "value": "Active"},
      {"measurement": "inhibition", "setting": "[10]", "value": "Active"},
      {"measurement": "inhibition", "setting": "[26]", "value": "inactive"},
      {"measurement": "inhibition", "setting": "[27]", "value": "inactive"},
      {"measurement": "inhibition", "setting": "[12]", "value": "Active"},
      {"measurement": "inhibition", "setting": "[28]", "value": "Active"},
      {"measurement": "inhibition", "setting": "[15]", "value": "Active"}
    ]}
  ]
}
